The subject of test [1] is Mus musculus. Nature of the test: In Vivo detection of total AZT in Mice plasma after oral administration of 41.63 mg/kg after 48 hr. The class given is functional, organism-based. On the set-up: dose 41.63 mg/kg. The procedure, abridged: (§1)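 Male Swiss mice (18–20 g, six weeks old) given the test substance or vehicle ([…]) by gavage as a 3 mM solution (1.5 µmol/mouse). Aortic blood was collected into heparinized tubes at 0.5–48 h and centrifuged at 13000g for 10 min. Plasma was stored at -22 °C and analysed by HPLC. Three mice were used per time point, in triplicate. Values were not corrected for recovery.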

Test [2] concerns Mus musculus. Nature of the test: In Vivo detection in Mice brains after oral administration of 41.63 mg/kg detected in the form of AZT after 2 hr. The class given is functional.
Test [3] concerns Mus musculus. Nature of the test: In Vivo detection in Mice brains after oral administration of 41.63 mg/kg detected in the form of AZT phosphodiester 2 after 24 hr. In kind it is functional.
Test [4] has as its system Mus musculus. As to the kind of experiment: In Vivo detection of total AZT in Mice brains after oral administration of 41.63 mg/kg after 4 hr. In kind it is functional. The method, boiled down: (§2)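 Male Swiss mice (18–20 g) dosed orally with a 3 mM solution in […] vehicle; decapitated at 0.5–48 h. Brains were homogenized in acetonitrile-water (3:1), centrifuged at 6000g for 40 min at 4 °C, lyophilized, redissolved in water and filtered (0.45 µm). Reversed-phase C18 column-switching HPLC with diode-array detection; standard spiking; vehicle-fed controls. Three mice per point, triplicates.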

In test [5] the test system is Mus musculus. As to the kind of experiment: In Vivo detection in Mice brains after oral administration of 41.63 mg/kg detected in the form of AZT 5`-P after 0.5 hr. In kind it is functional.
Test [6] has as its system Mus musculus. Nature of the test: In Vivo detection in Mice brains after oral administration of 20 mg/kg detected in the form of AZT phosphodiester 2 after 48 hr. The class given is functional.
The test system of test [7] is Mus musculus. Nature of the test: In Vivo detection in Mice plasma after oral administration of 41.63 mg/kg detected in the form of AZT 5`-P after 2 hr. The class given is functional, organism-based. On the set-up: dose 41.63 mg/kg.
The subject of test [8] is Mus musculus. Nature of the test: In Vivo detection in Mice plasma after oral administration of 41.63 mg/kg detected in the form of AZT phosphodiester 2 after 1 hr. The class given is functional, organism-based. Also on record: dose 41.63 mg/kg.
For test [9], the system named is Mus musculus. Nature of the test: In Vivo detection in Mice plasma after oral administration of 41.63 mg/kg detected in the form of AZT after 0.5 hr. In kind it is functional, organism-based. Also on record: dose 41.63 mg/kg.
In test [10] the test system is Mus musculus. As to the kind of experiment: In Vivo detection in Mice plasma after oral administration of 41.63 mg/kg detected in the form of AZT after 2 hr. In kind it is functional, organism-based. On the set-up: dose 41.63 mg/kg.
For test [11], the system named is Mus musculus. Nature of the test: In Vivo detection in Mice brains after oral administration of 41.63 mg/kg detected in the form of AZT phosphodiester 2 after 0.5 hr. The class given is functional.
Test [12] deals with Mus musculus. Nature of the test: In Vivo detection in Mice brains after oral administration of 41.63 mg/kg detected in the form of AZT after 1 hr. In kind it is functional.
Test [13] has as its system Mus musculus. As to the kind of experiment: In Vivo detection of total AZT in Mice brains after oral administration of 41.63 mg/kg after 0.5 hr. The class given is functional. The method, boiled down: as §2
Test [14] concerns Mus musculus. As to the kind of experiment: In Vivo detection in Mice plasma after oral administration of 58.33 mg/kg detected in the form of AZT phosphodiester 2 after 48 hr. The class given is functional, organism-based. On the set-up: dose 58.33 mg/kg. The procedure, abridged:
as §1

For test [15], the system named is Mus musculus. Nature of the test: In Vivo detection in Mice plasma after oral administration of 58.33 mg/kg detected in the form of AZT after 2 hr. In kind it is functional, organism-based. Also on record: dose 58.33 mg/kg.
Test [16] deals with Mus musculus. As to the kind of experiment: In Vivo detection of total AZT in Mice plasma after oral administration of 58.33 mg/kg after 8 hr. On the set-up: dose 58.33 mg/kg. The class given is functional, organism-based. The method, boiled down:
as §1

Test [17] relates to Mus musculus. Nature of the test: In Vivo detection in Mice brains after oral administration of 58.33 mg/kg detected in the form of AZT after 2 hr. The class given is functional.
Test [18] is filed under the species Mus musculus. As to the kind of experiment: Concentration of external nucleoside in mouse brain. In kind it is functional. The procedure, abridged: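 Crude synaptosomes from three mouse brains were prepared by Gray–Whittaker homogenization in 10% sucrose buffered with 5 mM Tris-HCl, pH 7.4. The 7000g pellet was resuspended and incubated with each nucleoside at 3 mM for 15 min at 37 °C, stopped by cold 10-fold dilution and washed twice. Internal nucleoside was extracted in acetonitrile–water (3:1) and measured by HPLC.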

Test [19] relates to Mus musculus. As to the kind of experiment: In Vivo detection in Mice brains after oral administration of 58.33 mg/kg detected in the form of AZT phosphodiester 3 after 24 hr. The class given is functional.
The subject of test [20] is Mus musculus. Nature of the test: In Vivo detection in Mice brains after oral administration of 58.33 mg/kg detected in the form of AZT phosphodiester 2 after 8 hr. The class given is functional.
Test [21] concerns Mus musculus. Nature of the test: In Vivo detection in Mice brains after oral administration of 58.33 mg/kg detected in the form of AZT after 0.5 hr. The class given is functional.
Test [22] has as its system Mus musculus. As to the kind of experiment: In Vivo detection in Mice plasma after oral administration of 58.33 mg/kg detected in the form of AZT after 8 hr. On the set-up: dose 58.33 mg/kg. The class given is functional, organism-based. The method, boiled down:
as §1

Test [23] relates to Mus musculus. Nature of the test: In Vivo detection in Mice brains after oral administration of 58.33 mg/kg detected in the form of AZT after 4 hr. In kind it is functional.
The subject of test [24] is Mus musculus. Nature of the test: In Vivo detection in Mice brains after oral administration of 58.33 mg/kg detected in the form of AZT phosphodiester 3 after 4 hr. In kind it is functional.
The test system of test [25] is Mus musculus. As to the kind of experiment: In Vivo detection of total AZT in Mice brains after oral administration of 58.33 mg/kg after 48 hr. In kind it is functional. The procedure, abridged:
as §2

Test [26] deals with Mus musculus. Nature of the test: In Vivo detection in Mice plasma after oral administration of 58.33 mg/kg detected in the form of AZT after 0.5 hr. The class given is functional, organism-based. On the set-up: dose 58.33 mg/kg.
Test [27] has as its system Mus musculus. As to the kind of experiment: In Vivo detection in Mice plasma after oral administration of 58.33 mg/kg detected in the form of AZT phosphodiester 3 after 2 hr. The class given is functional, organism-based. Also on record: dose 58.33 mg/kg. The procedure, abridged: as §1
In test [28] the test system is Mus musculus. As to the kind of experiment: In Vivo detection in Mice plasma after oral administration of 58.33 mg/kg detected in the form of AZT after 1 hr. In kind it is functional, organism-based. On the set-up: dose 58.33 mg/kg.
Test [29] relates to Mus musculus. Nature of the test: In Vivo detection in Mice plasma after oral administration of 58.33 mg/kg detected in the form of AZT phosphodiester 3 after 0.5 hr. In kind it is functional, organism-based. Also on record: dose 58.33 mg/kg. The procedure, abridged:
as §1

In test [30] the test system is Mus musculus. As to the kind of experiment: In Vivo detection in Mice plasma after oral administration of 58.33 mg/kg detected in the form of AZT 5`-P after 4 hr. On the set-up: dose 58.33 mg/kg. The class given is functional, organism-based.
In test [31] the test system is Mus musculus. As to the kind of experiment: In Vivo detection in Mice brains after oral administration of 58.33 mg/kg detected in the form of AZT 5`-P after 1 hr. In kind it is functional.
In test [32] the test system is Mus musculus. Nature of the test: In Vivo detection in Mice brains after oral administration of 58.33 mg/kg detected in the form of AZT after 48 hr. The class given is functional.
Test [33] has as its system Mus musculus. Nature of the test: In Vivo detection in Mice plasma after oral administration of 58.33 mg/kg detected in the form of AZT phosphodiester 2 after 2 hr. Also on record: dose 58.33 mg/kg. In kind it is functional, organism-based. The procedure, abridged: as §1
In test [34] the test system is Mus musculus. Nature of the test: In Vivo detection in Mice brains after oral administration of 58.33 mg/kg detected in the form of AZT phosphodiester 2 after 24 hr. The class given is functional.
Test [35] relates to Mus musculus. Nature of the test: In Vivo detection in Mice brains after oral administration of 58.33 mg/kg detected in the form of AZT phosphodiester 3 after 48 hr. In kind it is functional.
The test system of test [36] is Mus musculus. As to the kind of experiment: In Vivo detection of total AZT in Mice brains after oral administration of 58.33 mg/kg after 2 hr. The class given is functional. The method, boiled down: as §2
For test [37], the system named is Mus musculus. Nature of the test: In Vivo detection in Mice plasma after oral administration of 58.33 mg/kg detected in the form of AZT 5`-P after 48 hr. The class given is functional, organism-based. Also on record: dose 58.33 mg/kg.
The subject of test [38] is Mus musculus. Nature of the test: In Vivo detection in Mice brains after oral administration of 58.33 mg/kg detected in the form of AZT phosphodiester 2 after 2 hr. In kind it is functional.

Turning to `Cc1cn([C@H]2C[C@H](N=[N+]=[N-])[C@@H](COP(=O)(O)OCCO[C@H]3O[C@H](CO)[C@@H](O)[C@H](O)[C@@H]3O)O2)c(=O)[nH]c1=O`, the Plasma content was 17.9 nM ml-1 in the test with Mus musculus [1]; 15 nM ml-1 in the test on Mus musculus [7]; 5.2 nM ml-1 in the test on Mus musculus [8]; 31.6 nM ml-1 in the test on Mus musculus [9]; 3.1 nM ml-1 with Mus musculus [10]. The Brain content in the test with Mus musculus [2] is 1.2 nmol/g; with Mus musculus [3], 4.5 nM ml-1; in the test on Mus musculus [4], 68.1 nM ml-1; in the test on Mus musculus [5], 31 nmol/g; in the test with Mus musculus [6] it was 2.5 nM ml-1; in the test on Mus musculus [11] it was 5.8 nM ml-1. The Brain content with Mus musculus [12] was determined as 1.9 nmol/g; in the test on Mus musculus [13] it was 38.6 nM ml-1.
Turning to `CCCCCCCCCCCCCCCCOP(=O)(OCCO[C@H]1O[C@H](CO)[C@@H](O)[C@H](O)[C@@H]1O)OCC1OC(n2cc(C)c(=O)[nH]c2=O)CC1N=[N+]=[N-]` (stereo partly drawn), the Plasma content in the test on Mus musculus [14] was 0 nM ml-1; in the test on Mus musculus [15], 1.4 nM ml-1; in the test on Mus musculus [16], 26.3 nM ml-1; with Mus musculus [22], 8.6 nM ml-1; in the test on Mus musculus [26], 1.6 nM ml-1; with Mus musculus [27] it was 0 nM ml-1. Besides, the Plasma content was 1.3 nM ml-1 with Mus musculus [28]; 0 nM ml-1 in the test on Mus musculus [29]; 3 nM ml-1 in the test on Mus musculus [30]; 0 nM ml-1 in the test on Mus musculus [33]; 14.2 nM ml-1 in the test on Mus musculus [37]. The Brain content in the test on Mus musculus [17] stood at 2.9 nmol/g; with Mus musculus [19], 0 nmol/g; with Mus musculus [20], 5.3 nM ml-1; with Mus musculus [21], 1.5 nmol/g; in the test with Mus musculus [23], 1 nmol/g; in the test with Mus musculus [24], 0 nM ml-1. Also, the Brain content is 63.5 nM ml-1 in the test with Mus musculus [25]; 147 nmol/g with Mus musculus [31]; 1.1 nmol/g with Mus musculus [32]; 5.2 nmol/g in the test on Mus musculus [34]; 0 nmol/g in the test with Mus musculus [35]; 140.8 nM ml-1 with Mus musculus [36]. This compound displayed a Brain content in the test on Mus musculus [38] of 5.2 nmol/g. The compound further came in with an External nucleoside in the test listed under Mus musculus [18] of 9100 nM/g.

The values are drawn from ChEMBL document CHEMBL1125520, “Improved brain delivery of AZT using a glycosyl phosphotriester prodrug” (1992).
